Our source for the Activity and zone of inhibition values is ChEMBL document CHEMBL1158118, “Decaspirones F-I, bioactive secondary metabolites from the saprophytic fungus Helicoma viridis” (2006).

Active and inactive are the calls of the source. No cut-off for these calls is given here.

In one test the test system is Micrococcus luteus. As to the kind of experiment: Antibacterial activity against Sarcina lutea CMCC B28001 at 100 ug/disk by standard disk assay. In kind it is functional, organism-based. The method in brief: (§1)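 Test compound loaded onto 6 mm paper disks at 100 µg/disk and laid on the agar surface. Plates incubated at 37 °C for 24 h, then scored for a zone of inhibition.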

Another test concerns Geotrichum candidum. Kind of test: Antifungal activity against Geotrichum candidum AS2.498 at 100 ug/disk by standard disk assay. The test is classed as functional, organism-based. In a few lines:
(§2)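 Paper disks (6 mm diameter) carrying 100 µg of test compound placed on the agar surface. Plates kept at 25 °C for 48 h and checked for a zone of inhibition.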

For a further test, the system named is Streptococcus mutans. As to the kind of experiment: Antibacterial activity against Streptococcus mutans ATCC 25175 at 100 ug/disk by standard disk assay. The test is classed as functional, organism-based. In a few lines:
as §1

The next test relates to Staphylococcus aureus. As to the kind of experiment: Antibacterial activity against Staphylococcus aureus ATCC 6538 at 100 ug/disk by standard disk assay. The test is classed as functional, organism-based. The method in brief: as §1
Another test has as its system Lactococcus lactis. As to the kind of experiment: Antibacterial activity against Lactococcus lactis PCM 2379 at 100 ug/disk by standard disk assay. As to conditions: read-out: IZ. The test is classed as functional. In a few lines: as §1
A further test deals with Aspergillus fumigatus. As to the kind of experiment: Antifungal activity against Aspergillus fumigatus ATCC 10894 at 100 ug/disk by standard disk assay. In kind it is functional, organism-based. In a few lines:
as §2

A further test relates to Enterococcus faecalis. Kind of test: Antibacterial activity against Enterococcus faecalis ATCC 19433 at 100 ug/disk by standard disk assay. The test is classed as functional, organism-based. In a few lines: as §1
Another test relates to Pseudomonas aeruginosa. As to the kind of experiment: Antibacterial activity against […] Pseudomonas aeruginosa ATCC 27853 at 100 ug/disk by standard disk assay. The test is classed as functional. As to conditions: read-out: IZ. The method in brief: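 Disk diffusion on agar; compounds loaded onto 6 mm paper disks at 100 µg/disk and placed on the plate surface. Plates incubated at 37 °C for 24 h, then zone of inhibition recorded in mm. Ciprofloxacin at 100 µg/disk served as reference.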

The test system of another test is Candida albicans. As to the kind of experiment: Antifungal activity against Candida albicans ATCC 10231 at 100 ug/disk by standard disk assay. The test is classed as functional, organism-based. The method in brief:
as §2

Regarding `O=C1CC[C@@H](O)[C@@H]2[C@@H]1[C@@H](O)C=CC21Oc2cccc3cccc(c23)O1` [DECASPIRONE G], the result in the test with Micrococcus luteus, in the test on Geotrichum candidum, in the test on Streptococcus mutans, in the test with Staphylococcus aureus, with Aspergillus fumigatus and in the test with Enterococcus faecalis was inactive. For the same compound, the outcome in the test with Candida albicans was inactive. Moreover, the zone of inhibition at 100 µg/disc was found to be 12 mm in the test with Lactococcus lactis and 8 mm in the test with Pseudomonas aeruginosa.

For the compound `O[C@H]1[C@@H]2[C@H]([C@@H](O)C=CC23Oc2cccc4cccc(c24)O3)[C@@H](O)C[C@@H]1O` [DECASPIRONE H], the outcome in the test with Micrococcus luteus, in the test with Geotrichum candidum, in the test with Streptococcus mutans, in the test with Staphylococcus aureus, with Aspergillus fumigatus and in the test on Enterococcus faecalis was inactive. Also, the result with Candida albicans was inactive. Further, the zone of inhibition at 100 µg/disc in the test with Pseudomonas aeruginosa stood at 8 mm.

Take `O[C@@H]1C=C[C@H](O)[C@@H]2[C@@H]1C1(C=C[C@@H]2O)Oc2cccc3cccc(c23)O1` [DECASPIRONE F]: the outcome in the test with Micrococcus luteus, with Geotrichum candidum, with Streptococcus mutans, in the test on Staphylococcus aureus, in the test with Aspergillus fumigatus and with Enterococcus faecalis was inactive. For the same compound, in the test on Candida albicans, the outcome was inactive. Also, in the test on Pseudomonas aeruginosa, the zone of inhibition at 100 µg/disc was found to be 8 mm.

In the case of `O=C(O)c1cn(C2CC2)c2cc(N3CCNCC3)c(F)cc2c1=O` [CIPROFLOXACIN], the zone of inhibition at 100 µg/disc with Pseudomonas aeruginosa was 22 mm.

For the compound `O=C1CCC(O)c2c(Oc3cccc4cccc(O)c34)cccc21` (centres undefined) [DECASPIRONE I], the result with Micrococcus luteus, with Geotrichum candidum, in the test on Streptococcus mutans, in the test on Staphylococcus aureus, in the test on Aspergillus fumigatus and in the test on Enterococcus faecalis was inactive. Moreover, the outcome with Candida albicans was inactive. Also, the zone of inhibition at 100 µg/disc in the test with Pseudomonas aeruginosa was 8 mm.
